PAX8 reporter – inhibitors of PAX8 transcriptional activity in RMG-I cells | RMG-I TPO-luciferase reporter, SteadyGlo, 24 h | inhibition, % at 12.6 µM | 360,000 tested, 1.2% active;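 active means mean replicate inhibition at least 60% with every replicate also reaching 60%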;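 further: luciferase light reporting Pax8 driven TPO promoter activity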
FN deposit inh – fibronectin deposition inhibition | inhibition, % at 12.6 µM | 350,000 tested, 0.086% active | AH1F fibroblasts, Alexa488-fibronectin deposition fluorescence, overnight | AID 743247;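 active means mean inhibition across replicates of 30% or more, regardless of how many single replicates reach that level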
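Material – AH1F fibroblast monolayer, labelled fibronectin deposition · Reagent – labelled fibronectin 24 nM · Timing – 1 h adhesion, overnight exposure · Measured by – fluorescence at 485 nm excitation, 525 nm emission · Read-out – inhibition of fibronectin deposition signal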
FGF22 binding – shifts melting point of recombinant human FGF22 | activity (Tm shift, normalised), % at 9.99 µM | Q9HCT0 | 340,000 tested, 1.5% active | AID 651658 | recombinant FGF22 thermal shift, SYPRO orange fluorescence; percent of sucrose octasulfate shift, DMSO zero;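 active means mean Tm shift, scaled 0 neutral to 100 positive control, at about 1.3% or above, every replicate too, limit read from the data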
Target sequence (Q9HCT0 whole entry, looked up): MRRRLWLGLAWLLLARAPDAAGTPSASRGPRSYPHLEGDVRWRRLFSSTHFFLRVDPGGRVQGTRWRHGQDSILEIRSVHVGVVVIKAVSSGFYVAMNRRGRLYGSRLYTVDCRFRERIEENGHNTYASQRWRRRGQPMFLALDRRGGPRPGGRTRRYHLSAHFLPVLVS
PGC1a acetyl inh – modulators of PGC1a acetylation. U2OS PGC1a acetylation, AlphaScreen anti-acetyl-lysine; with virally co-expressed GCN5 acetyltransferase. inhibition, % at 15.6 µM. 350,000 tested, 0.17% active. AID 651687;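 active means every replicate shows inhibition of at least 40%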
EWS-Fli block – inhibitors of EWS/Fli oncoprotein transcriptional activity; A673 NR0B1-luciferase reporter, viability-normalised; inhibition, % at 12.6 µM; 350,000 tested, 0.67% active; AID 651661;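 active means mean inhibition of at least 50% after viability correction, with every replicate also passing that limit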;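 further: firefly luciferase signal divided by Alamar Blue viability fluorescence both relative to DMSO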
Env fusion inh – blocks HIV Env-driven cell-cell fusion; HeLa-JRFL Env/CEM21 cell fusion, luciferase; inhibition, % at 12.3 µM; 360,000 tested, 1.1% active; AID 651610;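 active means mean replicate inhibition score of at least 50 and every replicate individually at or above 50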
Hits are given with their value; - = inactive; . = no result given; [ ] = dose if it differs, or a comment. Only some compounds are listed: those with a hit (about 3.1% of all), similar ones and a draw of the others.

SMILES | PAX8 reporter | FN deposit inh | FGF22 binding | PGC1a acetyl inh | EWS-Fli block | Env fusion inh
O=C1/C(=N\S(=O)(=O)c2cccs2)C([n+]2ccccc2)=C([O-])c2ccccc21 | 78 | - | - | . | - | -
O=C(N/N=C/C=C/c1ccccc1)c1cccc(Br)c1 | . | . | 1.4 | - | - | .
C[C@@H]1CCCCO[C@H](CN(C)CC2CCCCC2)[C@@H](C)CN([C@H](C)CO)C(=O)c2cc(NC(=O)Nc3cccc4ccccc34)ccc2O1 | - | . | - | - | - | -
CC1CCCN(S(=O)(=O)c2ccc(C(=O)Nc3sc4c(c3C(N)=O)CCN(C)C4)cc2)C1 (stereo unspecified) | - | - | - | . | 56.0 | -
COCCOC(=O)/C(=C/c1ccc(OC(=O)c2ccccc2)cc1)C(C)=O | . | . | . | - | . | .
O=C(C[C@@H]1C[C@@H]2c3cc(NC(=O)Nc4ccc(F)cc4)ccc3O[C@@H]2[C@@H](CO)O1)NC1CCCC1 | - | - | - | - | - | -
CCOC(=O)[C@@H]1[C@H]2COc3ccc(Br)cc3[C@@H]2N2C(=O)N(c3ccccc3)C(=O)[C@@]12C | - | - | - | . | - | 87
COc1ccc2[nH]c(=O)c(CN(Cc3ccco3)C(c3nnnn3Cc3ccccc3)C(C)C)cc2c1 (stereo unspecified) | - | - | . | - | . | 54.5
COC(=O)c1nn(-c2ccc3c(c2)CCN3C(C)=O)cc1O | . | - | . | - | . | 73
CC(C)CC#Cc1ccc2c(c1)O[C@H](CN(C)C(=O)Cc1ccccn1)[C@H](C)CN([C@H](C)CO)S2(=O)=O | . | - | - | - | - | -
CC(=O)Nc1cccc(/C(C)=N/Nc2nc3ccccc3s2)c1 | - | - | 43.1 | . | - | -
O=C(C[C@H]1CC[C@H]2[C@@H](COC[C@H](O)CN2C(=O)Nc2cc(Cl)cc(Cl)c2)O1)N1CCCCC1 | - | - | - | - | - | .
COc1ccc(-c2cn3ccccc3n2)cc1 | - | - | - | - | - | -
CO[C@H]1CN(C)C(=O)c2cc(NC(=O)c3ccc(-c4ccccc4)cc3)ccc2OC[C@@H](C)NC[C@@H]1C | 112 | - | - | - | - | .
CO[C@H]1CN(C)C(=O)c2cc(NC(=O)c3ccccc3)ccc2OC[C@@H](C)NC[C@H]1C | - | - | - | - | - | -
COc1ccc(-c2cc(C3CCN(c4cc(Cl)nc(N)n4)CC3)[nH]n2)cc1 | . | . | . | - | . | 94
CSC(=Nc1ccccc1)N=C(SCc1ccccc1)N(C)C | 100.5 | - | - | - | 56.8 | -
CCCC#Cc1ccc([C@H]2[C@@H](CO)N(C(=O)C3CCCCC3)[C@H]2C#N)cc1 | 84.1 | - | - | - | - | -
CCc1nc2ccccc2c(C(=O)Oc2cccc3cccnc23)c1C | . | - | . | . | . | 79.6
COc1ccccc1S(=O)(=O)Cc1ccc(C(=O)N2CCN(c3cccc(Cl)c3)CC2)o1 | . | - | . | - | . | 98
COc1ccc(OC)c(-c2cc(C3CCN(c4ncccc4[N+](=O)[O-])CC3)[nH]n2)c1 | - | - | . | - | . | -
N=c1sccn1CC(=O)Nc1ccc(SC(F)F)cc1 | - | - | 43.4 | - | - | -
Oc1cccc2ccc(Nc3ccccn3)nc12 | . | - | . | . | . | 60
CC(=O)c1ccc(N(CC(=O)Nc2cc(C)on2)S(=O)(=O)c2ccc(C)cc2)cc1 | - | - | 43 | - | - | -
Cc1ccc(S(=O)(=O)Nc2cccc3c2O[C@@H](CN(C)C)[C@H](C)CN([C@H](C)CO)C3=O)cc1 | - | - | - | - | - | -
SMILES | PAX8 reporter | FN deposit inh | FGF22 binding | PGC1a acetyl inh | EWS-Fli block | Env fusion inh
CCCCN1/C(=C/c2ccc3ccccc3[n+]2CC)Sc2ccccc21 | . | . | . | - | . | .
S=c1nc(C2COc3ccccc3O2)[nH][nH]1 (stereo unspecified) | - | - | 43 | - | - | -
C=CC[C@@H](CC(=O)N[C@H](CO)Cc1ccccc1)C(=O)N[C@H](COC(=O)[C@@H](CC=C)Cc1ccc(F)cc1)Cc1c[nH]c2ccccc12 | 88 | - | - | . | - | -
CCc1ccc2nc(SCC(=O)Nc3ccccc3N3CCOCC3)c(C#N)cc2c1 | - | - | - | - | 59 | -
O=C(NCc1ccccc1)c1ccc(Cn2cc(C(F)(F)F)ccc2=O)cc1 | . | - | . | . | . | -
COc1ccc(-c2cc3nc(C)c(CCC(=O)NCc4ccco4)c(C)n3n2)c(OC)c1 | . | - | . | - | . | -
Cc1cc(=O)oc2cc(OC(C)C(=O)NCC3CCC(C(=O)O)CC3)ccc12 (stereo unspecified) | . | . | - | - | - | .
O=C(c1ccc(CS(=O)c2ccccc2Cl)o1)N1CCOCC1 (stereo unspecified) | - | - | - | - | - | -
Cc1cc(C)cc(NC(=S)NCc2ccncc2)c1 | - | . | 44 | - | - | -
CC=Cc1ccc2n(c1=O)C[C@H]1[C@H](CO)[C@@H](C(=O)NCc3ccccc3)[C@@H]2N1C (mixture of isomers) | . | . | . | . | - | .
COCCCN1C(=O)C(=O)/C(=C(/O)c2ccc(S(=O)(=O)N3CCCCC3)cc2)C1c1ccc(O)cc1 (stereo unspecified) | - | - | 43 | - | . | -
CO[C@@H]1CN(C)C(=O)c2ccc(NS(=O)(=O)c3ccc(Oc4ccccc4)cc3)cc2OC[C@@H](C)NC[C@@H]1C | . | - | . | - | - | 56[16.7 µM]
COC(=O)[C@@H]1[C@@H](CO)[C@@H]2Cn3c(ccc(/C=C/c4ccccc4)c3=O)[C@@H]2N1C(=O)CC1CC1 | - | . | . | - | - | .
C[C@H](CO)N1C[C@H](C)[C@H](CN(C)C(=O)Nc2cccc3ccccc23)Oc2c(NC(=O)c3nc4ccccc4s3)cccc2C1=O | . | - | - | - | - | .
COc1ccc(S(=O)(=O)NC[C@@H]2CC[C@H]3[C@H](CN3Cc3cc(F)ccc3F)O2)cc1 | - | . | . | - | - | 60[16.7 µM]
FC(F)(F)CN1C[C@@H]2C(c3ccc(Br)cc3)[C@H](C1)N2CC(F)(F)F (stereo partly specified) | . | - | . | . | . | .
COc1ccc(NC(=O)[C@H](Cc2c[nH]c3ccccc23)NC(=O)[C@@H]2Cc3ccccc3CN2)cc1 | . | . | - | 63.5 | - | .
C[C@H](CO)N1C[C@H](C)[C@H](CN(C)S(=O)(=O)c2ccc(F)cc2)OCCCC[C@H](C)Oc2ccc(NC(=O)Nc3ccc(F)cc3)cc2C1=O | 76 | - | - | - | - | -
COc1cccc(S(=O)(=O)Nc2ccc3c(c2)C(=O)N(C)C[C@@H](OC)[C@@H](C)CN(Cc2ccccc2F)[C@@H](C)CO3)c1 | - | - | - | - | - | .
CCCNC(=O)N1CC2(CN(C(=O)c3ccncc3)C2)c2c([nH]c3cc(OC)ccc23)[C@@H]1CO | . | . | . | - | - | .
O=C(CCN1C(=O)c2cccc3cccc(c23)C1=O)NCc1ccco1 | - | - | 43.6 | . | - | -
COc1ccc(CCNC(=O)C2CCN(Cc3nc(-c4ccccc4F)oc3C)CC2)cc1OC | . | 34 | . | - | . | -
CCN(C[C@H]1N[C@@](CC)(C(=O)OC)[C@H]2C(=O)N(Cc3ccccc3)C(=O)[C@@H]12)S(=O)(=O)c1ccc(OC)cc1 | - | - | - | - | - | 78

Compound activity as filed in PubChem.
